Three compounds from ChEMBL document CHEMBL6083205, “A comprehensive apoptotic assessment of niloticin in cervical cancer cells: a tirucallane-type triterpenoid from Aphanamixis polystachya (Wall.) Parker” (RSC Med Chem, 2024) can be followed below.

The assay concerns HeLa. Nature of the assay: Antiproliferative activity against human HeLa cells assessed as inhibition of cell growth incubated for 24 hrs by MTT assay. In kind it is functional, cell-based. The method, boiled down: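 Cells kept in DMEM with 10% FBS and 1% antibiotic-antimycotic at 37 °C and 5% CO2. Seeded at 8 × 10^3 cells per 100 μL and left 24 h, then exposed 24 h to 5, 10, 20, 50 or 100 μM. MTT at 0.5 mg/mL in HBSS was added for 2–4 h at 37 °C in the dark. Formazan was dissolved in DMSO, A570 was read, and IC50 was derived.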

As usually defined, the IC50 is the concentration that gives 50% inhibition. With `COc1cccc2c1C(=O)c1c(O)c3c(c(O)c1C2=O)C[C@@](O)(C(=O)CO)C[C@@H]3O[C@H]1C[C@H](N)[C@H](O)[C@H](C)O1` [DOXORUBICIN], the IC50 was found to be 32.2 µM.

In the case of `C[C@@H](C[C@@H](O)[C@H](O)C(C)(C)O)[C@@H]1CC[C@]2(C)C3=CC[C@H]4C(C)(C)C(=O)CC[C@]4(C)[C@H]3CC[C@@]12C`, the 50% inhibitory concentration (IC50) is over 100 µM.

Regarding `C[C@@H](C[C@@H](O)[C@@H](O)C(C)(C)O)[C@@H]1CC[C@]2(C)C3=CC[C@H]4C(C)(C)C(=O)CC[C@]4(C)[C@H]3CC[C@@]12C`, the concentration for half-maximal inhibition (IC50) is 51.9 µM.
